Source: ChEMBL document CHEMBL3784976 (J Med Chem, 2016)
Activity calls are given as the source filed them. No cut-off for these calls is given here.

Experiments:
[1] = target: Substance-K receptor (Homo sapiens) (UniProt P21452); assay: Displacement of [125I]NKA from human recombinant NK2 receptor expressed in CHO cells assessed as remaining radioligand binding at 10 uM after 60 mins by scintillation counting method relative to control; assay type: cell-based
Cavia porcellus = organism: Cavia porcellus; assay: Displacement of [3H]NBTI from adenosine transporter in guinea pig cerebral cortex assessed as remaining radioligand binding at 10 uM after 30 mins by scintillation counting method relative to control; assay type: tissue-based
[2] = target: Transient receptor potential cation channel subfamily A member 1 (Rattus norvegicus, UniProt Q6RI86); assay: Antagonist activity at rat TRPA1 expressed in tetracycline-inducible T-REx expression system transfected CHO cells assessed as inhibition of AITC-induced 45Ca2+ uptake preincubated for 1 min followed by AITC addition measured after 12 mins; assay type: cell-based
Sequence of Transient receptor potential cation channel subfamily A member 1 (Q6RI86 whole entry): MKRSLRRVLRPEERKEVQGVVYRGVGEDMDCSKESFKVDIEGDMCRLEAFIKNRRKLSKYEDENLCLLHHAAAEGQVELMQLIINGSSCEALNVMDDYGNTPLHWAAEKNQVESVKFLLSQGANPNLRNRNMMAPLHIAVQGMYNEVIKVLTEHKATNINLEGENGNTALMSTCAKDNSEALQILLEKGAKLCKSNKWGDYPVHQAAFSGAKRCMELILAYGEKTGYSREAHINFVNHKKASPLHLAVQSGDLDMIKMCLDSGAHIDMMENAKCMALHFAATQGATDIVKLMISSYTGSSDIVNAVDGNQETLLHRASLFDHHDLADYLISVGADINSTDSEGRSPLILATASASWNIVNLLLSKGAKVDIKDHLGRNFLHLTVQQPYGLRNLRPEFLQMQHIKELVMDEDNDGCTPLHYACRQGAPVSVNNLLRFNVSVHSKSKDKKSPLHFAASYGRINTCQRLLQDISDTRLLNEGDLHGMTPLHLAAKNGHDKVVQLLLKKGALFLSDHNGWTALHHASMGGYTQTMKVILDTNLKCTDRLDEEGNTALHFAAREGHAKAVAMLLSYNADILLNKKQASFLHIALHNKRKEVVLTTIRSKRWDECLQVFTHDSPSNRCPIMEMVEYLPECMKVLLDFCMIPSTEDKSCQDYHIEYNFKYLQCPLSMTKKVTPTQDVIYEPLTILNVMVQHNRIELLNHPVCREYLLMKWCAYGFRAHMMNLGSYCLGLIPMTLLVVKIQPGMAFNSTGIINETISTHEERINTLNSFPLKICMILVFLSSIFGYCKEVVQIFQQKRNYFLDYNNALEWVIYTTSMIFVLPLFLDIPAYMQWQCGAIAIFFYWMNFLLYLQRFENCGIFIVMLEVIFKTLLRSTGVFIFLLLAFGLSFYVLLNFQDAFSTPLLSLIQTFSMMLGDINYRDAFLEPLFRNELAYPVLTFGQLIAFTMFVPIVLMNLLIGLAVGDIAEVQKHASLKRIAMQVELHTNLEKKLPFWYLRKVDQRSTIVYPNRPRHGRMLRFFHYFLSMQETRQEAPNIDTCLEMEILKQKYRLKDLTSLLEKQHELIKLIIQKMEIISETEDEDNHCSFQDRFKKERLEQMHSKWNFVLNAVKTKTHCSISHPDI

[3] = target: Alpha-2A adrenergic receptor (Homo sapiens) (UniProt P08913); assay: Displacement of [3H]RX-821002 from human recombinant adrenergic alpha2A expressed in CHO cells assessed as remaining radioligand binding at 10 uM after 60 mins by scintillation counting method relative to control; assay type: cell-based
Sequence of Alpha-2A adrenergic receptor (Homo sapiens) (P08913 whole entry): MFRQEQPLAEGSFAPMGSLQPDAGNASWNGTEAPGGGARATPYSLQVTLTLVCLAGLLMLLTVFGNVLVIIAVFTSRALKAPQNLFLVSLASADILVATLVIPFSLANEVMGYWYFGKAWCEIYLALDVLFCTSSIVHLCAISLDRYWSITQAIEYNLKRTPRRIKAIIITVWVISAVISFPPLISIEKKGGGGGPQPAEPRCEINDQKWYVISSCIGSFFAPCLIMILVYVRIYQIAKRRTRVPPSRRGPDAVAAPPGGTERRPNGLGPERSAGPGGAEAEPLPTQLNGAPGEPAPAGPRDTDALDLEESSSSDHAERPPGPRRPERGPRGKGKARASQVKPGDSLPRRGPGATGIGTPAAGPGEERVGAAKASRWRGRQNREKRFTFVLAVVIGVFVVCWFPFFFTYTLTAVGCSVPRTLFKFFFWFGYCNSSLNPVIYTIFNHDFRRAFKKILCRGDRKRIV

[4] = Apparent intrinsic clearance in rat liver microsomes; assay type: ADME; settings: read-out: CLH(app)
[5] = target: Adenosine receptor A2a (Homo sapiens) (UniProt P29274); assay: Displacement of [3H]CGS-21680 from human recombinant adenosine A2A receptor expressed in HEK293 cells assessed as remaining radioligand binding at 10 uM after 120 mins by scintillation counting method relative to control; assay type: cell-based
Sequence of Adenosine receptor A2a (Homo sapiens) (P29274 whole entry): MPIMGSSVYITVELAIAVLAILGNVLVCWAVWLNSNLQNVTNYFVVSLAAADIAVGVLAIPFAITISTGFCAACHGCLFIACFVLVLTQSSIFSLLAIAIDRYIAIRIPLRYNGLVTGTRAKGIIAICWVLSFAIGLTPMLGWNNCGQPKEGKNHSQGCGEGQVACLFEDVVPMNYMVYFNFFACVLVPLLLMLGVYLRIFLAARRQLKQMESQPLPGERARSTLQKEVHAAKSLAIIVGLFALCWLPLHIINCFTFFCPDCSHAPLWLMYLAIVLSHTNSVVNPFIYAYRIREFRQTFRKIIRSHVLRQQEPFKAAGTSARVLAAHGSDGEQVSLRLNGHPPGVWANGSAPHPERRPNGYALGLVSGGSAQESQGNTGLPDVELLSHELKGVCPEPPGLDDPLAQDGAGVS

Cytochrome P450 3A4 = Cytochrome P450 3A4 (Homo sapiens, UniProt P08684); assay: Inhibition of CYP3A4 in human liver microsomes using midazolam as substrate by LC-MS/MS analysis in presence of NADPH; assay type: ADME
Sequence of Cytochrome P450 3A4 (P08684 whole entry): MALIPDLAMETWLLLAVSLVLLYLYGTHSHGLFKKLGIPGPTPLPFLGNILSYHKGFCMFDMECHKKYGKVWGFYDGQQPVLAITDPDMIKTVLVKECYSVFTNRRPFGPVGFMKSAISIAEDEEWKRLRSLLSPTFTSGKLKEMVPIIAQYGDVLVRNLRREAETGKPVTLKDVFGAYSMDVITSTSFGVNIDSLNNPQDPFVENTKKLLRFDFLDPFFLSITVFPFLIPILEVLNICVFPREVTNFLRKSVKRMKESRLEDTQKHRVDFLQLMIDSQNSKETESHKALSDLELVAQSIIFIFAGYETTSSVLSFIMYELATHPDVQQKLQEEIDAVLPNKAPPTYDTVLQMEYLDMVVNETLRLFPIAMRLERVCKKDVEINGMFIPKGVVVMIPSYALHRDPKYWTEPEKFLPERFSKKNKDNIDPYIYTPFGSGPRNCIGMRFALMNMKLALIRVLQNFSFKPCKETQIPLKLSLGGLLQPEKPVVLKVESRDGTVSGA

[6] = target: Adenosine receptor A3 (Homo sapiens) (UniProt P0DMS8); assay: Displacement of [125I]AB-MECA from human recombinant adenosine A3 receptor expressed in HEK293 cells assessed as remaining radioligand binding at 10 uM after 120 mins by scintillation counting method relative to control; assay type: cell-based
Sequence of Adenosine receptor A3 (Homo sapiens) (P0DMS8 whole entry): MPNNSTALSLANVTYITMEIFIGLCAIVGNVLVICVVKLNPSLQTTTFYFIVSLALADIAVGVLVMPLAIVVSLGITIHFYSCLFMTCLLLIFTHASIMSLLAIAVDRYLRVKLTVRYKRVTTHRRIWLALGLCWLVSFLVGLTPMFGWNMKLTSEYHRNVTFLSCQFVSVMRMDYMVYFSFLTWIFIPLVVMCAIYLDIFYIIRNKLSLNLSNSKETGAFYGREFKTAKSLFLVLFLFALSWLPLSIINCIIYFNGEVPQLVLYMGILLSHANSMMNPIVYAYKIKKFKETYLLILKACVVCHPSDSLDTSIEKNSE

Rattus norvegicus [7] = assay: Antinociceptive activity in po dosed Harlan Sprague-Dawley rat assessed as inhibition of AITC-induced paw flinches pretreated for 1 hr followed by AITC injection measured for 1 min post injection; assay type: functional, organism-based
Outline: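 Rats were dosed orally with vehicle (2% HPMC/1% Tween-80) or antagonist at 1, 3, 10 or 30 mg/kg. After 1 h, 0.1% AITC was injected into the left ventral hind paw. Flinching was recorded over the first minute post-injection. Unbound plasma concentrations were measured at 1 h (n = 8 per dose).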

[8] = Cmax in rat at 30 mg/kg, po; assay type: ADME, organism-based; design: dose 30 mg/kg, route oral; settings: in vivo
Outline: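 Rat oral PK at 30 mg/kg (10 mg/kg for one analogue) in 1% Tween 80/2% HPMC/97% water with methanesulfonic acid, pH 2.2.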

Plasma = assay: Unbound plasma concentration in Harlan Sprague-Dawley rat model of AITC-induced flinching at 30 mg/kg, po at 1 hr; assay type: ADME, organism-based; settings: in vivo
Outline: (§1)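 Rats were given vehicle (2% HPMC/1% Tween-80) or compound orally at 1, 3, 10 or 30 mg/kg. After 1 h, 0.1% AITC was injected into one left ventral hind paw, and nocifensive flinching was recorded over the first minute. Unbound plasma concentration was measured at 1 h, n = 8 per dose. In vivo IC50/IC90 came from the exposure–response relationship across individual animals.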

[9] = target: Sodium-dependent noradrenaline transporter (Homo sapiens) (UniProt P23975); assay: Displacement of [3H]nisoxetine from human recombinant norepinephrine transporter expressed in CHO cells assessed as remaining radioligand binding at 10 uM after 120 mins by scintillation counting method relative to control; assay type: cell-based
[10] = Ratio of unbound plasma concentration in Harlan Sprague-Dawley rat model of AITC-induced flinching at 10 mg/kg, po to IC50 for rat TRPA1 expressed in tetracycline-inducible T-REx expression system transfected CHO cells by 45Ca2+ uptake assay; assay type: ADME, organism-based; settings: in vivo
Outline: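 Rats dosed orally at 1, 3, 10 or 30 mg/kg in 2% HPMC/1% Tween-80 vehicle. After 1 h, unbound plasma concentration measured (n = 8 per dose), intraplantar AITC (0.1%) given and flinching scored over the first minute. Unbound concentration divided by in vitro rat TRPA1 45Ca2+ IC50.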

Cytochrome P450 2D6 = Cytochrome P450 2D6 (Homo sapiens, UniProt P10635); assay: Inhibition of CYP2D6 in human liver microsomes using dextromethorphan as substrate by LC-MS/MS analysis in presence of NADPH; assay type: ADME
Sequence of Cytochrome P450 2D6 (P10635 whole entry): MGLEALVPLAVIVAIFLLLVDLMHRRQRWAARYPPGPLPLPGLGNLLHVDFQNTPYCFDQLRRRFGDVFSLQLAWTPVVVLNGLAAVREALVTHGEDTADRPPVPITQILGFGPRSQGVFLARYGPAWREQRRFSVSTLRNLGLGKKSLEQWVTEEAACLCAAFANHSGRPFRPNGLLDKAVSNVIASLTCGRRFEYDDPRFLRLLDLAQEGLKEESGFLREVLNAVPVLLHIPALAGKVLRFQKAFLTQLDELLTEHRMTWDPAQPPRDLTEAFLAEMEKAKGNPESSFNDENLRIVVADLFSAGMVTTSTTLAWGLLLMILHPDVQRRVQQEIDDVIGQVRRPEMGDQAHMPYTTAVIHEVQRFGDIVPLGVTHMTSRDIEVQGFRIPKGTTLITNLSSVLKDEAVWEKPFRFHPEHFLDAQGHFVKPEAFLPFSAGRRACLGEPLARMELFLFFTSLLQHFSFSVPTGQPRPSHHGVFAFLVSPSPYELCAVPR

[11] = target: 5-hydroxytryptamine receptor 4 (Homo sapiens) (UniProt Q13639); assay: Displacement of [3H]GR-113808 from human recombinant 5HT4E receptor expressed in CHO cells assessed as remaining radioligand binding at 10 uM after 60 mins by scintillation counting method relative to control; assay type: cell-based
Sequence of 5-hydroxytryptamine receptor 4 (Homo sapiens) (Q13639 whole entry): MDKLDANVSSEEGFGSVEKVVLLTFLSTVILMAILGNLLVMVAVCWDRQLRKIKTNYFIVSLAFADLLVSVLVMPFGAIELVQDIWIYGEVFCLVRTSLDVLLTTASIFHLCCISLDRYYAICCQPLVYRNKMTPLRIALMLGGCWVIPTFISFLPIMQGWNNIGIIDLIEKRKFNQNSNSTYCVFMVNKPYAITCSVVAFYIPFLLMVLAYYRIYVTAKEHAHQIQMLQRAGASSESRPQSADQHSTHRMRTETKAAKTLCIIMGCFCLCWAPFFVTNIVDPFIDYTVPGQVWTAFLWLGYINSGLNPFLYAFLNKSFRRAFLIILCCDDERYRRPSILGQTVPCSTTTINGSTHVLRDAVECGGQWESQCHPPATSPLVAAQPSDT

[12] = target: Cholecystokinin receptor type A (Homo sapiens) (UniProt P32238); assay: Displacement of [125I]CCK-8s from human recombinant CCK1 receptor expressed in CHO cells assessed as remaining radioligand binding at 10 uM after 60 mins by scintillation counting method relative to control; assay type: cell-based
Sequence of Cholecystokinin receptor type A (Homo sapiens) (P32238 whole entry): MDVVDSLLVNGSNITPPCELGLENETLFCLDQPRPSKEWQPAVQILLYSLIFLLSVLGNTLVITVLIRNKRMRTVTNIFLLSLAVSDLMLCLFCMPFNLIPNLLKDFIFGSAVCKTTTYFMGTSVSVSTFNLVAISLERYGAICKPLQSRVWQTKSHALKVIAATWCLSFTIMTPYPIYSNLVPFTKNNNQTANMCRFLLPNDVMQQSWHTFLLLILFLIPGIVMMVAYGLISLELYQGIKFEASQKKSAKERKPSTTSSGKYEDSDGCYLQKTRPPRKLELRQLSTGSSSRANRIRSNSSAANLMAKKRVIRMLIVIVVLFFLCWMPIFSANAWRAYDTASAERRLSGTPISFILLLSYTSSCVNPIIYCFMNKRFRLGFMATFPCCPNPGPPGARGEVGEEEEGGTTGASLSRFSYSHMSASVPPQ

[13] = target: Transient receptor potential cation channel subfamily V member 4 (Homo sapiens) (UniProt Q9HBA0); assay: Antagonist activity at human TRPV4 expressed in tetracycline-inducible T-REx expression system transfected CHO cells assessed as inhibition of 4alpha-PDD-induced Ca2+ influx up to 10 uM preincubated for 2.5 mins followed by 4alpha-PDD addition measured for 1 min by luminescence assay; assay type: cell-based
[14] = target: Muscarinic acetylcholine receptor M1 (Homo sapiens) (UniProt P11229); assay: Displacement of [3H]pirenzepine from human recombinant muscarinic M1 receptor expressed in CHO cells assessed as remaining radioligand binding at 10 uM after 60 mins by scintillation counting method relative to control; assay type: cell-based
Rattus norvegicus [15] = assay: In vivo inhibition of TRPA1 in Harlan Sprague-Dawley rat model of AITC-induced flinching assessed as unbound plasma concentration based IC90; assay type: functional; outline: as §1
Rattus norvegicus [16] = assay: Unbound clearance in rat at 0.5 mg/kg, iv as single dose; assay type: ADME, organism-based; settings: in vivo
Outline: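 Single intravenous dose of 0.5 mg/kg given to rats, formulated in 100% DMSO.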

[17] = target: Histamine H3 receptor (Homo sapiens) (UniProt Q9Y5N1); assay: Displacement of [3H]Na-Me-histamine from human recombinant histamine H3 receptor expressed in CHO cells assessed as remaining radioligand binding at 10 uM after 60 mins by scintillation counting method relative to control; assay type: cell-based
Rattus norvegicus [18] = assay: fCmax in rat at 30 mg/kg, po; assay type: ADME, organism-based; settings: in vivo
Outline: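 Rats dosed orally at 30 mg/kg, or 10 mg/kg for one analogue, in 1% Tween 80/2% HPMC/97% water with methanesulfonic acid, pH 2.2.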

[19] = target: D(3) dopamine receptor (Homo sapiens) (UniProt P35462); assay: Displacement of [3H]methyl-spiperone from human recombinant dopamine D3 receptor expressed in CHO cells assessed as remaining radioligand binding at 10 uM after 60 mins by scintillation counting method relative to control; assay type: cell-based
[20] = Fraction unbound in rat plasma; assay type: ADME, cell-free
[21] = target: Urotensin-2 receptor (Homo sapiens) (UniProt Q9UKP6); assay: Displacement of [125I]urotensin-2 from human recombinant urotensin-2 receptor expressed in CHO cells assessed as remaining radioligand binding at 10 uM after 120 mins by scintillation counting method relative to control; assay type: cell-based
Sequence of Urotensin-2 receptor (Homo sapiens) (Q9UKP6 whole entry): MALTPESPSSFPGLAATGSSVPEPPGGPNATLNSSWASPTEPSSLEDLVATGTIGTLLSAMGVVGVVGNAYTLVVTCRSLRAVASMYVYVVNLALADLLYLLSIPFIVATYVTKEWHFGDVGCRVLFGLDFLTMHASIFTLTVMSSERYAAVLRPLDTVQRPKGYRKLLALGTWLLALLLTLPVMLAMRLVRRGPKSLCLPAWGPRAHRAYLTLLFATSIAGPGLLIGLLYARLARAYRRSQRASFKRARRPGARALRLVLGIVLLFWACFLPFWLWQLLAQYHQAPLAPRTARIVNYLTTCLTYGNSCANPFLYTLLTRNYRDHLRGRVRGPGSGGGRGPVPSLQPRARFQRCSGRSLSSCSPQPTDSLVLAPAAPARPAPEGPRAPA

Sequence of Substance-K receptor (Homo sapiens) (P21452 whole entry): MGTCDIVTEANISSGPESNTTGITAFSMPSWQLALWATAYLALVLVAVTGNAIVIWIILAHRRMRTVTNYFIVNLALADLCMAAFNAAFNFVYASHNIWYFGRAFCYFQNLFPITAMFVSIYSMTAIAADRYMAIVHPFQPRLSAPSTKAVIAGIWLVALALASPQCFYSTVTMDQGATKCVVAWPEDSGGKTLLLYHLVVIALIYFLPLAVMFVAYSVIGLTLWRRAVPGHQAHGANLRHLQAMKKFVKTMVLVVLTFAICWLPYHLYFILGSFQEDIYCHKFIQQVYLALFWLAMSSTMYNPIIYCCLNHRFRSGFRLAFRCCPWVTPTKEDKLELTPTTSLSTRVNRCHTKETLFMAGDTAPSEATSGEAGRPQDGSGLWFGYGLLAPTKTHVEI

Activity [1]: > 77%
Activity (Cavia porcellus): > 77%
IC50 [2]: 0.071 µM
Activity [3]: > 77%
microsomal CLint [4]: 41 µL/min/mg
Activity [5]: > 77%
IC50 (Cytochrome P450 3A4): > 27 µM
Activity [6]: > 77%
Cmax [8]: 7.5 µM
Cp(f) (Plasma): 2.2 µM
Activity [9]: > 77%
Ratio [10]: 8.2
IC50 (Cytochrome P450 2D6): > 27 µM
Activity [11]: > 77%
Activity [12]: > 77%
inhibition [13]: inactive
Activity [14]: > 77%
IC90 (Rattus norvegicus [15]): 1.7 µM
CL free (Rattus norvegicus [16]): 150 mL/min/kg
Activity [17]: > 77%
fCmax (Rattus norvegicus [18]): 2.2 µM
Activity [19]: > 77%
fraction unbound [20]: 0.289
Activity [21]: > 77%
SMILES: Cn1cnc2ncn(Cc3nc(CCc4ccc(Cl)cc4)no3)c(=O)c21
inhibition (Rattus norvegicus [7]): Dose-dependent effect
